{"source": "ChEMBL document CHEMBL2157991", "about": "“Synthesis and pharmacological evaluation of 2,4-dinitroaryldithiocarbamate derivatives as novel monoacylglycerol lipase inhibitors” (J Med Chem, 2012)", "key": {"[1]": {"test_system": "T1, Monoglyceride lipase (Homo sapiens), Q99685 [C208A]", "T1 sequence (whole entry)": "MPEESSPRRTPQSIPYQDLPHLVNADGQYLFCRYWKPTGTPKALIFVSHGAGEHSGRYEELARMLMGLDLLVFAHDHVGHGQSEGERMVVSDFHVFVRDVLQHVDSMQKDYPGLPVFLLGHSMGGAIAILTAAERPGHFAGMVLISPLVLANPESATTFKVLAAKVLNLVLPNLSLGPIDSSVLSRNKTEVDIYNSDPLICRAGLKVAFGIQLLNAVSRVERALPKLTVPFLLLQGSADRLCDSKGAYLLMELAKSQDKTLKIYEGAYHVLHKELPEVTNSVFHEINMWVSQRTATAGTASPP", "test": "Inhibition of human MAGL C208A mutant expressed in Escherichia coli", "outline": "(§1)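 Homogenates of E. coli expressing wild-type or C201A, C208A, C242A or C208A/C242A mutant MAGL used as enzyme source in the [3H]-2-OG hydrolysis assay; n = 3 in duplicate.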"}, "[2]": {"test_system": "T2, Monoglyceride lipase (Homo sapiens), Q99685 [C208A,C242A]", "T2 sequence (whole entry)": "T1 sequence (whole entry) with C242A", "test": "Inhibition of human MAGL C208A/C242A mutant expressed in Escherichia coli", "outline": "as §1"}, "[3]": {"test_system": "T3, Monoglyceride lipase (Homo sapiens), Q99685 [C201A]", "T3 sequence (whole entry)": "T1 sequence (whole entry) with C201A, A208C", "test": "Inhibition of human MAGL C201A mutant expressed in Escherichia coli", "outline": "as §1"}, "[4]": {"molecular_target": "T4, Monoglyceride lipase (Homo sapiens) (UniProt Q99685)", "T4 sequence (whole entry)": "T1 sequence (whole entry) with A208C", "test": "Inhibition of MAGL at 10^-8.5 M after 30 mins by liquid scintillation counter", "outline": "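Pure MAGL (105 ng, 20 μL) incubated 30 min at room temperature with inhibitor at 10−3 to 10−6 M or DMSO, then diluted 300-fold in Tris pH 8.0; after 15 min, aliquot assayed with [3H]-2-OG by standard protocol; same nominal post-dilution concentrations also assayed directly; percent of control, one-way ANOVA with Dunnett's test.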"}, "Monoglyceride lipase": {"molecular_target": "T5, Monoglyceride lipase (Homo sapiens, UniProt Q99685)", "T5 sequence (Q99685 whole entry)": "T1 sequence (whole entry) with A208C", "test": "Inhibition of human recombinant MAGL using [3H]-2-OG as substrate after 10 mins by liquid scintillation counter", "outline": "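Purified recombinant hMAGL (5 ng; Tris pH 8.0, 50 mM, 0.1% BSA) with inhibitor in DMSO and [3H]-2-OG (10 μM), 10 min at 37 °C; stopped with ice-cold methanol–chloroform, aqueous-phase radioactivity by liquid scintillation, no-enzyme blanks subtracted; pIC50 from dose–response, mean ± SEM of three experiments in duplicate.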"}, "[5]": {"test_system": "T6, Monoglyceride lipase (Homo sapiens), Q99685 [C242A]", "T6 sequence (whole entry)": "T1 sequence (whole entry) with A208C, C242A", "test": "Inhibition of human MAGL C242A mutant expressed in Escherichia coli", "outline": "as §1"}, "[6]": {"molecular_target": "T7, Fatty-acid amide hydrolase 1 (Homo sapiens, UniProt O00519)", "T7 sequence (O00519 whole entry)": "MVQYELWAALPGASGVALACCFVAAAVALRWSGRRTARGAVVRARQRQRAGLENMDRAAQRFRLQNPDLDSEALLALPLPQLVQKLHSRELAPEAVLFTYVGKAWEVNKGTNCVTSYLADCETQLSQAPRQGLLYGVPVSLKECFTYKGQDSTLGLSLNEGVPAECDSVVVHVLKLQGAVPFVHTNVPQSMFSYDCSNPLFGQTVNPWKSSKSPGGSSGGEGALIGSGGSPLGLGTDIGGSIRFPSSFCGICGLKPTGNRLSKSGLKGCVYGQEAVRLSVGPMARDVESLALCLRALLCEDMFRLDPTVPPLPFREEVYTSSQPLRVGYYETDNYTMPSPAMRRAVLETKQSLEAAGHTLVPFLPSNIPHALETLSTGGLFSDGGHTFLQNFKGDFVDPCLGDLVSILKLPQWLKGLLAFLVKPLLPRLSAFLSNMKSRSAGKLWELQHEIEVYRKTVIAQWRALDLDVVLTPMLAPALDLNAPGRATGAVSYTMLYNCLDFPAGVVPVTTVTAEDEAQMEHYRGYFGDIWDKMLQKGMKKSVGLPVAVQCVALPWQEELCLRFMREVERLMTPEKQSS", "test": "Inhibition of human recombinant FAAH assessed as conversion of [3H]AEA to [3H]ethanolamine after 10 mins by liquid scintillation counter", "outline": "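Human recombinant FAAH (6 ng protein, Tris-EDTA) with inhibitor in DMSO; [3H]AEA at 2 μM final, 10 min at 37 °C; stopped with ice-cold methanol–chloroform, [3H]ethanolamine in aqueous layer counted by liquid scintillation, buffer blanks subtracted; pIC50 from dose–response, mean ± SEM of three experiments in duplicate.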"}}, "note": "Changes are numbered by the printed parent chain. Active and inactive are the calls of the source. The rule behind the calls is not given here.", "data": [{"smiles": "CC(C)(C)c1ccc(CN2CCN(C(=S)Sc3ccc([N+](=O)[O-])cc3[N+](=O)[O-])CC2)cc1", "values": [{"measurement": "inhibition", "setting": "[1]", "result": "inactive"}, {"measurement": "inhibition", "setting": "[2]", "result": "inactive"}, {"measurement": "inhibition", "setting": "[3]", "result": "Active"}, {"measurement": "inhibition", "setting": "[4]", "result": "inactive"}, {"measurement": "IC50", "setting": "Monoglyceride lipase", "result": 155, "unit": "nM"}, {"measurement": "inhibition", "setting": "[5]", "result": "inactive"}, {"measurement": "IC50", "setting": "[6]", "result": 1740, "unit": "nM"}]}]}
